In ChEMBL document CHEMBL1148476, “3-(4-Aroyl-1-methyl-1H-2-pyrrolyl)-N-hydroxy-2-propenamides as a new class of synthetic histone deacetylase inhibitors. 2. Effect of pyrrole-C2 and/or -C4 substitutions on biological activity” (J Med Chem, 2004):
The source made the active and inactive calls. The calls are words filed in the database; no cut-off is given here. Non-standard residues stand in square brackets, D forms with d. Residues, ends and D or L forms follow the SMILES beside them. ξ: configuration not given here. Aoe(9ξ) = N[C@@H](CCCCCC(=O)C1CO1)C(=O)O; dPip = O=C(O)[C@H]1CCCCN1

Key:
[1] = target: T1, Histone deacetylase HD2 (Zea mays, UniProt Q94F81); experiment: Concentration required for inhibition of histone deacetylase HD2 in vitro.
T1 sequence (Q94F81 whole entry): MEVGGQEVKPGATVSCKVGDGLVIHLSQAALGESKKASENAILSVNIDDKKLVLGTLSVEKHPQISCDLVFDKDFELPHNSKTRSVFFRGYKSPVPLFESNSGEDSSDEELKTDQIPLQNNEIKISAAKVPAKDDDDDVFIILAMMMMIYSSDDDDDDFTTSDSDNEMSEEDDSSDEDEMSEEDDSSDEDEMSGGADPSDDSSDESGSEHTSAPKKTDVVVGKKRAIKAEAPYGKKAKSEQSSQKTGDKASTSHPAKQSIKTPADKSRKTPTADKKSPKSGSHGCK

[2] = target: T2, Histone deacetylase HD2 (Zea mays) (UniProt Q94F81); settings: 24.6 uM
T2 sequence (whole entry): T1 sequence (Q94F81 whole entry)

[3] = target: T1, Histone deacetylase HD2; experiment: (§1) Inhibitory concentration against histone deacetylase HD2 enzyme.
How it was run: (§2)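 Maize HD2, purified by anion exchange, heparin/histone affinity and size exclusion chromatography, incubated 30 min at 30 °C with [3H]acetate-prelabeled chicken reticulocyte core histones (1 mg/mL). Stopped with HCl/acetate and extracted into ethyl acetate. Released [3H]acetic acid in the upper phase was counted by liquid scintillation. Compounds started at 40 µM and active ones were diluted further. Blank solvents served as negative controls. IC50 values are from triple determinations.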

[4] = target: T2, Histone deacetylase HD2 (Zea mays); experiment: Ability to inhibit maize histone deacetylase enzyme in vitro using [3H]acetate-prelabeled chicken reticulocyte histones at 20.8 uM; how it was run: as §2
[5] = target: T2, Histone deacetylase HD2 (Zea mays); experiment: Ability to inhibit maize histone deacetylase enzyme in vitro using [3H]acetate-prelabeled chicken reticulocyte histones at 23.9 uM; how it was run: as §2
[6] = target: T2, Histone deacetylase HD2 (Zea mays); experiment: Ability to inhibit maize histone deacetylase enzyme in vitro using [3H]acetate-prelabeled chicken reticulocyte histones at 28 uM; how it was run: as §2
[7] = target: T2, Histone deacetylase HD2 (Zea mays); experiment: Ability to inhibit maize histone deacetylase enzyme in vitro using [3H]acetate-prelabeled chicken reticulocyte histones at 24 uM
How it was run: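 Maize HD2 purified by anion exchange, heparin/histone affinity and size exclusion chromatography. Enzyme incubated 30 min at 30 °C with [3H]acetate-prelabeled chicken reticulocyte core histones (1 mg/mL stock). Reaction stopped with HCl/acetate plus ethyl acetate, then centrifuged. Released [3H]acetic acid in the upper phase counted by liquid scintillation. Blank solvent served as negative control. Triple determinations.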

[8] = target: T2, Histone deacetylase HD2 (Zea mays); experiment: Ability to inhibit maize histone deacetylase enzyme in vitro using [3H]acetate-prelabeled chicken reticulocyte histones at 25.7 uM; how it was run: as §2
[9] = target: T2, Histone deacetylase HD2 (Zea mays); experiment: Ability to inhibit maize histone deacetylase enzyme in vitro using [3H]acetate-prelabeled chicken reticulocyte histones at 28.2 uM; how it was run: as §2
[10] = target: T2, Histone deacetylase HD2 (Zea mays); experiment: Ability to inhibit maize histone deacetylase enzyme in vitro using [3H]acetate-prelabeled chicken reticulocyte histones at 24.8 uM; how it was run: as §2
[11] = target: T2, Histone deacetylase HD2 (Zea mays); settings: 25 uM
[12] = target: T2, Histone deacetylase HD2 (Zea mays); experiment: Ability to inhibit maize histone deacetylase enzyme in vitro using [3H]acetate-prelabeled chicken reticulocyte histones at 23.3 uM; how it was run: as §2
[13] = target: T2, Histone deacetylase HD2 (Zea mays); experiment: Ability to inhibit maize histone deacetylase enzyme in vitro using [3H]acetate-prelabeled chicken reticulocyte histones at 25.8 uM; how it was run: as §2
[14] = target: T2, Histone deacetylase HD2 (Zea mays); experiment: as §1; how it was run: as §2
[15] = target: T2, Histone deacetylase HD2 (Zea mays); experiment: Ability to inhibit maize histone deacetylase enzyme in vitro using [3H]acetate-prelabeled chicken reticulocyte histones at 27 uM; how it was run: as §2
[16] = target: T2, Histone deacetylase HD2 (Zea mays); settings: 22.4 uM
[17] = target: T2, Histone deacetylase HD2 (Zea mays); experiment: Ability to inhibit maize histone deacetylase enzyme in vitro using [3H]acetate-prelabeled chicken reticulocyte histones at 29.8 uM; how it was run: as §2
[18] = target: T2, Histone deacetylase HD2 (Zea mays); experiment: Ability to inhibit maize histone deacetylase enzyme in vitro using [3H]acetate-prelabeled chicken reticulocyte histones at 22.6 uM; how it was run: as §2
[19] = target: T2, Histone deacetylase HD2 (Zea mays); experiment: Ability to inhibit maize histone deacetylase enzyme in vitro using [3H]acetate-prelabeled chicken reticulocyte histones at 29 uM
How it was run: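 Maize HD2 purified by anion exchange, heparin/histone affinity and size exclusion chromatography. Enzyme incubated 30 min at 30 °C with [3H]acetate-prelabeled chicken reticulocyte core histones (1 mg/mL). Stopped with HCl/acetate, then extracted into ethyl acetate; released [3H]acetic acid in the upper phase counted by liquid scintillation. Triple determinations; blank solvent as negative control.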

[20] = target: T2, Histone deacetylase HD2 (Zea mays); experiment: Ability to inhibit maize histone deacetylase enzyme in vitro using [3H]acetate-prelabeled chicken reticulocyte histones at 30 uM; NI = No inhibition; how it was run: as §2
[21] = target: T2, Histone deacetylase HD2 (Zea mays); experiment: Ability to inhibit maize histone deacetylase enzyme in vitro using [3H]acetate-prelabeled chicken reticulocyte histones at 30 uM; No inhibition; how it was run: as §2
[22] = target: T2, Histone deacetylase HD2 (Zea mays); experiment: Ability to inhibit maize histone deacetylase enzyme in vitro using [3H]acetate-prelabeled chicken reticulocyte histones at 21.3 uM; how it was run: as §2
[23] = target: T2, Histone deacetylase HD2 (Zea mays); experiment: Ability to inhibit maize histone deacetylase enzyme in vitro using [3H]acetate-prelabeled chicken reticulocyte histones at 21.7 uM; how it was run: as §2
[24] = target: T2, Histone deacetylase HD2 (Zea mays); experiment: Ability to inhibit maize histone deacetylase enzyme in vitro using [3H]acetate-prelabeled chicken reticulocyte histones at 26 uM; how it was run: as §2

| SMILES | IC50 [1] [nM] | IC50 [3] [nM] | further results |
| --- | --- | --- | --- |
| Cn1cc(C(=O)CCCc2ccccc2)cc1/C=C/C(=O)NO | 130 | 129 | inhibition [2]: 94% |
| Cn1cc(C(=O)CCCCCCCc2ccccc2)cc1/C=C/C(=O)NO | 209 | 209 | inhibition [4]: 96% |
| Cn1cc(C(=O)/C=C/c2ccccc2)cc1/C=C/C=C/C(=O)NO | 9900 | 10000 | inhibition [5]: 66% |
| Cn1cc(C(=O)/C=C/c2ccccc2)cc1/C=C/C(=O)NO | 1000 | 1000 | inhibition [6]: 95% |
| O=C(CCCCC[C@@H]1NC(=O)[C@H]2CCCCN2C(=O)[C@H](Cc2ccccc2)NC(=O)[C@H](Cc2ccccc2)NC1=O)C1CO1 (stereo partly specified) [TRAPOXIN A] (cyclo(FF[dPip][Aoe(9ξ)])) | 10 |  |  |
| Cn1cc(C(=O)c2cccc3ccccc23)cc1/C=C/C(=O)NO | 144 | 145 | inhibition [7]: 93.6% |
| Cn1cc(C(=O)CCc2ccccc2)cc1/C=C/C(=O)NO | 43 | 42.7 | inhibition [8]: 98% |
| Cn1c(CC(=O)NO)ccc1C(=O)Cc1ccccc1 | 17100 | 17000 | inhibition [9]: 64.2% |
| Cn1cc(C(=O)Cc2ccccc2)cc1/C=C/C=C/C(=O)NO | 1480 | 1480 | inhibition [10]: 89.8% |
| C/C(=C\c1cc(C(=O)/C=C/c2ccccc2)cn1C)C(=O)NO | 1300 | 1290 | inhibition [11]: 96% |
| Cn1cc(C(=O)c2ccccc2)cc1/C=C/C=C/C(=O)NO | 770 | 776 | inhibition [6]: 94% |
| Cn1cc(C(=O)c2ccccc2)cc1C=C(C(=O)NO)C(=O)NO | 66000 | 66100 | inhibition [12]: 22.7% |
| CC/C(=C\c1cc(C(=O)c2ccccc2)cn1C)C(=O)NO |  |  | inhibition [13]: 37%; Log IC50 [14]: inactive |
| Cn1cc(C(=O)CCCCc2ccccc2)cc1/C=C/C(=O)NO | 110 | 110 | inhibition [12]: 94% |
| Cn1cc(C(=O)C2CC2c2ccccc2)cc1/C=C/C(=O)NO (stereo unspecified) | 310 | 309 | inhibition [10]: 97.6% |
| Cn1cc(C(=O)Cc2ccccc2)cc1CCC(=O)NO | 1200 | 1200 | inhibition [15]: 96% |

| SMILES | IC50 [1] [nM] | IC50 [3] [nM] | further results |
| --- | --- | --- | --- |
| Cn1cc(C(=O)Cc2ccccc2)cc1C=C(C(=O)NO)C(=O)NO | 200 | 200 | inhibition [16]: 91% |
| Cn1c(CC(=O)NO)ccc1C(=O)c1ccccc1 | 20500 | 20400 | inhibition [17]: 61.3% |
| Cn1cc(C(=O)CCCCCc2ccccc2)cc1/C=C/C(=O)NO | 71 | 70.8 | inhibition [18]: 97.2% |
| Cn1cc(C(=O)Cc2ccccc2)cc1/C=C/C(=O)NO | 100 | 100 | inhibition [19]: 96% |
| Cn1cc(C(=O)c2ccccc2)cc1C=C(C(=O)O)C(=O)O |  |  | inhibition [20]: inactive; Log IC50 [14]: inactive |
| Cn1cc(C(=O)Cc2ccccc2)cc1CC(=O)NO | 10800 | 10700 | inhibition [9]: 62.8% |
| CCCC(CCC)C(=O)O [VALPROATE SODIUM] | 128000 |  |  |
| Cn1cc(C(=O)Cc2ccccc2)cc1C=C(C(=O)O)C(=O)O |  |  | inhibition [21]: inactive; Log IC50 [14]: inactive |
| Cn1cc(C(=O)c2ccc3ccccc3c2)cc1/C=C/C(=O)NO | 115 | 115 | inhibition [7]: 93.8% |
| C/C(=C\c1cc(C(=O)c2ccccc2)cn1C)C(=O)NO | 2700 | 2690 | inhibition [15]: 83% |
| Cn1cc(C(=O)C2(c3ccccc3)CC2)cc1/C=C/C(=O)NO | 101 | 100 | inhibition [22]: 94.2% |
| Cn1cc(C(=O)c2ccccc2)cc1CC(=O)NO | 34700 | 34700 |  |
| Cn1cc(C(=O)CCCCCCc2ccccc2)cc1/C=C/C(=O)NO | 266 | 263 | inhibition [23]: 95% |
| CC/C(=C\c1cc(C(=O)Cc2ccccc2)cn1C)C(=O)NO |  |  | inhibition [21]: inactive; Log IC50 [14]: inactive |
| C/C(=C\c1cc(C(=O)Cc2ccccc2)cn1C)C(=O)NO | 1400 | 1410 | inhibition [24]: 95% |
| CC/C(=C\c1cc(C(=O)/C=C/c2ccccc2)cn1C)C(=O)NO |  |  | inhibition [21]: inactive; Log IC50 [14]: inactive |
